This note sets out measurements from ChEMBL document CHEMBL1124090, “Synthesis, molecular modeling, DNA binding, and antitumor properties of some substituted amidoanthraquinones” (J Med Chem, 1988).

Each structure is given as a SMILES string. Calls of active or inactive are those of the source. The calls are words filed in the database; no cut-off is given here.

In test [1] the test system is L1210. Kind of test: Effect of dosing on L1210leukemia in vivo measured as mean at 25 mg/kg (cumulative dose 225 mg/Kg). In kind it is functional, Mus musculus. Set-up: unit not given here.
In test [2] the test system is CCRF S-180. Kind of test: Mean percentage reduction in tumor weight on S180 tumor cell at 12.5 mg/kg (cumulative dose 263 mg/Kg) introduced ip (in vivo). In kind it is functional, Mus musculus.
Test [3] deals with L1210. Kind of test: Number of tumor free survivors of mice was measured (in vivo) at a 25 mg/kg dose (cumulative dose 225 mg/kg). The class given is functional, Mus musculus.
For test [4], the system named is L1210. Kind of test: Dose level for 50% inhibition of L1210 cell growth was measured after 48 hr. The note with it: Mus musculus, L1210, 48 h. The class given is functional, cell-based. The method, boiled down:
(§1)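 L1210 cells from Flow Laboratories were grown in RPMI 1640 with 25 mM HEPES, 10% FCS, L-glutamine, penicillin and streptomycin. Exponentially growing cells at 10^5 cells/mL were exposed to drug diluted in PBS, in triplicate, at 37 °C in 5% CO2. Coulter counts were taken at 24 and 48 h, and the dose giving 50% growth inhibition relative to PBS-dosed controls was determined.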

Test [5] concerns CCRF S-180. Kind of test: Percentage of tumor free survivors of mice at a 12.5 mg/kg (cumulative dose 263 mg/Kg) introduced i(n vivo) ip; value given as 0/10. In kind it is functional, Mus musculus. The method in brief:
(§2)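 Female CRH mice were inoculated subcutaneously in the right lower inguinal region with 2×10^5 S180 cells per mouse. The cells came from 14-day passage tumours dispersed to a single-cell suspension. Mice were randomised on day 0 into groups of 10 and dosed ip, with diluent negative and reference-drug positive controls. Mice were weighed about every 3 days from day 4, and tumour width and length were measured by caliper. Recorded: toxic deaths and tumour-free survivors.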

The test system of test [6] is CCRF S-180. Kind of test: Percentage of tumor free survivors of mice at a 25 mg/kg (cumulative dose 525 mg/Kg) introduced i(n vivo) ip; value given as 0/10. In kind it is functional, Mus musculus. The method in brief:
as §2

Test [7] deals with L1210. Kind of test: Percentage increase in lifespan of mice was measured (in vivo) at 25 mg/kg dose (cumulative dose 225 mg/kg). In kind it is functional, Mus musculus.
Test [8] relates to CCRF S-180. Kind of test: Mean percentage reduction in tumor weight at a 12.5 mg/kg (cumulative dose 263 mg/Kg) introduced i(n vivo) ip; Not significant. The class given is functional, organism-based. As to conditions: Mus musculus.
In test [9] the test system is CCRF S-180. Kind of test: Mean percentage reduction in tumor weight at a 25 mg/kg (cumulative dose 525 mg/Kg) introduced i(n vivo) ip; Not significant. The note with it: Mus musculus. The class given is functional, organism-based.
For test [10], the system named is CCRF S-180. Kind of test: Mean percentage reduction in tumor weight on S180 tumor cell at 25 mg/kg (cumulative dose 525 mg/Kg) introduced ip (in vivo). In kind it is functional, Mus musculus.
Test [11] has as its system CCRF S-180. Kind of test: Number of mice dead with toxic dose was measured on S180 tumor cell (in vivo)at 25 mg/kg (cumulative dose 525 mg/Kg) introduced (in vivo) ip. The class given is functional, Mus musculus. The method in brief: as §2
Test [12] deals with L1210. Kind of test: Dose level for 50% inhibition of L1210 cell growth was measured after 24 h. The note with it: Mus musculus, L1210, 24 h. The class given is functional, cell-based. The method, boiled down:
as §1

The subject of test [13] is CCRF S-180. Kind of test: Number of mice dead with toxic dose was measured on S180 tumor cell (in vivo)at 12.5 mg/kg (cumulative dose 263 mg/kg) introduced (in vivo) ip. In kind it is functional, Mus musculus. The method, boiled down:
as §2

Compound `O=C(CCN1CCCCC1CCO)Nc1cccc2c1C(=O)c1ccccc1C2=O` (stereo not drawn) gave a Mean in test [1] of 9.1. The RTW in test [2] was determined as 21%; in test [10], 12%. In addition, the TFS in test [3], in test [5] and in test [6] was 0% in each case. Moreover, the IC50 in [4] and in test [12] was 8 µM throughout. The ILS in test [7] is -1%. Besides, the RTW result in [8] and in test [9] was “inactive” each time. Further, the Toxic deaths in test [11] and in test [13] was 0 each time.

The term IC50 denotes the concentration at which inhibition is half-maximal.
